Reference: ChEMBL document CHEMBL4699393, “Meridianin D analogues possess antibiofilm activity against Mycobacterium smegmatis” (RSC Med Chem, 2020)
Values after ≈ are worked out from the molar mass of the structure shown.

Columns and labels:
[1] = system: Mycolicibacterium smegmatis; test: Antibiofilm activity against Mycobacterium smegmatis mc2 155 ATCC 700084 assessed as dispersion of preformed biofilms measured after 24 hrs by crystal violet reporter assay; assay type: functional, organism-based; conditions: MC2 155 ATCC 700084, 24 h
Outline: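 Cultures (48 h) diluted to 0.01 in M9 minimal salts with glucose, MgSO4 and CaCl2 in PVC plates. Biofilm grown stationary at 37 °C for 48 h, washed, then fresh medium with compound added for 24 h at 37 °C. Stained with 0.1% crystal violet 30 min, solubilised in 95% ethanol, OD540 read. Media blanks subtracted. Dispersion calculated against untreated biofilm wells. At least three repeats.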

[2] = system: Mycolicibacterium smegmatis; test: Antibiofilm activity against Mycobacterium smegmatis mc2 155 ATCC 700084 assessed as inhibition of biofilm formation measured after 24 hrs by crystal violet reporter assay; assay type: functional, organism-based; conditions: MC2 155 ATCC 700084, 24 h
[3] = system: Mycolicibacterium smegmatis; test: Potentiation of Cefotaxime-induced antibacterial activity against Mycobacterium smegmatis mc2 155 ATCC 700084 assessed as Cefotaxime MIC at 60 uM incubated for 48 hrs by alamarblue dye based broth microdilution method (reference value: 128 ug/ml); assay type: functional
Outline: (§1)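 Inoculum from 48 h cultures set to 5 x 10^5 CFU/mL in 7H9 + ADC and pre-dosed with compound from DMSO stock at fixed concentration. β-lactam two-fold serially diluted from top concentration, with an antibiotic-only control series. Stationary 37 °C for 48 h, then alamarBlue for 8 h. MIC is the lowest blue (non-viable) well. Fold reduction is relative to the antibiotic-only MIC. Duplicates, at least two repeats.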

[4] = system: Mycolicibacterium smegmatis; test: Antibacterial activity against Mycobacterium smegmatis mc2 155 ATCC 700084 assessed as inhibition of bacterial growth incubated for 48 hrs by alamarblue dye based broth microdilution method; assay type: functional
Outline: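 Inoculum from 48 h cultures set to 5 x 10^5 CFU/mL in 7H9 + ADC. Compound in DMSO two-fold serially diluted from 200 µM top concentration. Stationary 37 °C for 48 h, then alamarBlue for 8 h at 37 °C. MIC is the lowest concentration with no viable bacteria (blue, not pink). Duplicate wells, at least two independent repeats.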

[5] = system: Mycolicibacterium smegmatis; test: Potentiation of Oxacillin-induced antibacterial activity against Mycobacterium smegmatis mc2 155 ATCC 700084 assessed as Oxacillin MIC at 60 uM incubated for 48 hrs by alamarblue dye based broth microdilution method (Rvb =512 ug/ml); assay type: functional; outline: as §1
[6] = system: Mycolicibacterium smegmatis; test: Potentiation of Ceftazidime-induced antibacterial activity against Mycobacterium smegmatis mc2 155 ATCC 700084 assessed as fold reduction in Ceftazidime MIC at 60 uM incubated for 48 hrs by alamarblue dye based broth microdilution method; assay type: functional; outline: as §1
[7] = system: Mycolicibacterium smegmatis; test: Potentiation of oxacillin-induced antibacterial activity against Mycobacterium smegmatis mc2 155 ATCC 700084 assessed as fold reduction in oxacillin MIC at 60 uM incubated for 48 hrs by alamarblue dye based broth microdilution method; assay type: functional; outline: as §1
[8] = system: Mycolicibacterium smegmatis; test: Potentiation of Ampicillin-induced antibacterial activity against Mycobacterium smegmatis mc2 155 ATCC 700084 assessed as fold reduction in Ampicillin MIC at 60 uM incubated for 48 hrs by alamarblue dye based broth microdilution method; assay type: functional; outline: as §1
[9] = system: Mycolicibacterium smegmatis; test: Potentiation of Cefoxitin-induced antibacterial activity against Mycobacterium smegmatis mc2 155 ATCC 700084 assessed as Cefoxitin MIC at 60 uM incubated for 48 hrs by alamarblue dye based broth microdilution method (reference value: 16 ug/ml); assay type: functional; outline: as §1
[10] = system: Mycolicibacterium smegmatis; test: Potentiation of Cefoxitin-induced antibacterial activity against Mycobacterium smegmatis mc2 155 ATCC 700084 assessed as fold reduction in Cefoxitin MIC at 60 uM incubated for 48 hrs by alamarblue dye based broth microdilution method; assay type: functional; outline: as §1
[11] = system: Mycolicibacterium smegmatis; test: Potentiation of Ampicillin-induced antibacterial activity against Mycobacterium smegmatis mc2 155 ATCC 700084 assessed as Ampicillin MIC at 60 uM incubated for 48 hrs by alamarblue dye based broth microdilution method (reference value: 128 ug/ml); assay type: functional; outline: as §1
[12] = system: Mycolicibacterium smegmatis; test: Potentiation of Cefotaxime-induced antibacterial activity against Mycobacterium smegmatis mc2 155 ATCC 700084 assessed as fold reduction in Cefotaxime MIC at 60 uM incubated for 48 hrs by alamarblue dye based broth microdilution method; assay type: functional; outline: as §1
[13] = system: Mycolicibacterium smegmatis; test: Potentiation of Ceftazidime-induced antibacterial activity against Mycobacterium smegmatis mc2 155 ATCC 700084 assessed as Ceftazidime MIC at 60 uM incubated for 48 hrs by alamarblue dye based broth microdilution method (reference value: 512 ug/ml); assay type: functional; outline: as §1
[14] = Hemolytic activity in sheep RBC assessed as hemolysis at 200 uM measured after 1 hr by UV spectrometer analysis; assay type: ADME, cell-based, Ovis aries, Erythrocyte; conditions: sheep red blood cells (erythrocytes), read-out: Activity
Outline: (§2)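 Mechanically defibrinated sheep blood was centrifuged, and the cells were washed and resuspended in PBS three times, then diluted 10-fold. Compound was added from DMSO stock. Controls were 1% Triton X (100% lysis) and PBS (zero lysis). Samples were incubated 1 h at 37 °C with shaking at 200 rpm, then centrifuged. Supernatant was diluted 40-fold in distilled water and read at A540. Run in duplicate, repeated at least twice.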

[15] = Hemolytic activity in sheep RBC assessed as hemolysis at 500 uM measured after 1 hr by UV spectrometer analysis; assay type: ADME, cell-based, Ovis aries, Erythrocyte; conditions: sheep red blood cells (erythrocytes), read-out: Activity; outline: as §2

## Nc1nccc(-c2c[nH]c3cccc(Br)c23)n1
[1]
  EC50: > 50 µM
[2]
  IC50: > 50 µM

## Nc1nccc(-c2c[nH]c3c(Br)cccc23)n1
[1]
  EC50: > 50 µM
[2]
  IC50: 26 µM

## Nc1nccc(-c2c[nH]c3ccc(Cl)cc23)n1
[1]
  EC50: > 50 µM
[2]
  IC50: 18.3 µM

## Nc1nccc(-c2c[nH]c3ccc(F)cc23)n1
[1]
  EC50: > 50 µM
[2]
  IC50: 16 µM

## Nc1nccc(-c2c[nH]c3cc(Cl)ccc23)n1
[1]
  EC50: > 50 µM
[2]
  IC50: 26.6 µM

## CCCn1cc(-c2ccnc(N)n2)c2cc(Br)ccc21
[1]
  EC50: > 50 µM
[2]
  IC50: 15.1 µM

## CCCn1cc(-c2ccnc(N)n2)c2ccc(I)cc21
[1]
  EC50: > 50 µM
[2]
  IC50: > 50 µM

## CCCCn1cc(-c2ccnc(N)n2)c2cc(Br)ccc21
[1]
  EC50: > 50 µM
[2]
  IC50: 22.7 µM

## Nc1nccc(-c2c[nH]c3cc(F)ccc23)n1
[1]
  EC50: > 50 µM
[2]
  IC50: 21.6 µM

## CC(C)Cn1cc(-c2ccnc(N)n2)c2ccc(Br)cc21
[1]
  EC50: > 50 µM
[2]
  IC50: 50.4 µM

## CNc1nccc(-c2c[nH]c3ccc(Br)cc23)n1
[1]
  EC50: 45 µM
[3]
  MIC: 64 µg/mL
[4]
  MIC: ≥ 200 µM
[2]
  IC50: 25.5 µM
[5]
  MIC: 256 µg/mL
[6]
  fold change (FC): 0
[7]
  fold change (FC): 2
[8]
  fold change (FC): 2
[9]
  MIC: 16 µg/mL
[10]
  fold change (FC): 0
[11]
  MIC: 64 µg/mL
[12]
  fold change (FC): 2
[13]
  MIC: 512 µg/mL

## CCn1cc(-c2ccnc(N)n2)c2cc(Br)ccc21
[1]
  EC50: > 50 µM
[2]
  IC50: 37.1 µM

## Nc1nccc(-c2c[nH]c3ccc(I)cc23)n1
[1]
  EC50: 28.1 µM
[3]
  MIC: 64 µg/mL
[4]
  MIC: ≥ 200 µM
[2]
  IC50: 13.1 µM
[5]
  MIC: 512 µg/mL
[6]
  fold change (FC): 0
[7]
  fold change (FC): 0
[8]
  fold change (FC): 0
[9]
  MIC: 16 µg/mL
[10]
  fold change (FC): 0
[11]
  MIC: 128 µg/mL
[12]
  fold change (FC): 2
[13]
  MIC: 512 µg/mL

## Cn1cc(-c2ccnc(N)n2)c2cc(Br)ccc21
[1]
  EC50: > 50 µM
[3]
  MIC: 16 µg/mL
[4]
  MIC: ≥ 200 µM
[2]
  IC50: 27.8 µM
[5]
  MIC: 256 µg/mL
[6]
  fold change (FC): 8
[7]
  fold change (FC): 2
[8]
  fold change (FC): 4
[9]
  MIC: 8 µg/mL
[10]
  fold change (FC): 2
[11]
  MIC: 32 µg/mL
[12]
  fold change (FC): 8
[13]
  MIC: 64 µg/mL

## CCn1cc(-c2ccnc(N)n2)c2ccc(Br)cc21
[1]
  EC50: > 50 µM
[2]
  IC50: 39.1 µM

## CCNc1nccc(-c2c[nH]c3ccc(Br)cc23)n1
[1]
  EC50: 39.3 µM
[3]
  MIC: 128 µg/mL
[4]
  MIC: ≥ 200 µM
[2]
  IC50: 14.2 µM
[5]
  MIC: 512 µg/mL
[6]
  fold change (FC): 0
[7]
  fold change (FC): 0
[8]
  fold change (FC): 2
[9]
  MIC: 16 µg/mL
[10]
  fold change (FC): 0
[11]
  MIC: 64 µg/mL
[12]
  fold change (FC): 0
[13]
  MIC: 512 µg/mL

## CCCn1cc(-c2ccnc(N)n2)c2ccc(Br)cc21
[1]
  EC50: > 50 µM
[2]
  IC50: 34.5 µM

## Cc1ccc2[nH]cc(-c3ccnc(N)n3)c2c1
[1]
  EC50: > 50 µM
[2]
  IC50: 15.7 µM

## Cn1cc(-c2ccnc(N)n2)c2ccc(Br)cc21
[1]
  EC50: > 50 µM
[2]
  IC50: 26.7 µM

## CC(C)Cn1cc(-c2ccnc(N)n2)c2cc(Br)ccc21
[1]
  EC50: > 50 µM
[2]
  IC50: 14.9 µM

## Nc1nc(-c2c[nH]c3ccc(Br)cc23)c[nH]1
[1]
  EC50: > 50 µM
[4]
  MIC: 100 µM (≈ 27.7 µg/mL)
[2]
  IC50: 9.5 µM

## CN(C)c1nccc(-c2c[nH]c3ccc(Br)cc23)n1
[1]
  EC50: 35.7 µM
[3]
  MIC: 128 µg/mL
[4]
  MIC: ≥ 200 µM
[2]
  IC50: 14.3 µM
[5]
  MIC: 512 µg/mL
[6]
  fold change (FC): 0
[7]
  fold change (FC): 0
[8]
  fold change (FC): 2
[9]
  MIC: 16 µg/mL
[10]
  fold change (FC): 0
[11]
  MIC: 64 µg/mL
[12]
  fold change (FC): 0
[13]
  MIC: 512 µg/mL

## Nc1nccc(-c2c[nH]c3cc(I)ccc23)n1
[1]
  EC50: 29.4 µM
[3]
  MIC: 128 µg/mL
[4]
  MIC: ≥ 200 µM
[2]
  IC50: 13.2 µM
[5]
  MIC: 512 µg/mL
[6]
  fold change (FC): 0
[7]
  fold change (FC): 0
[8]
  fold change (FC): 0
[9]
  MIC: 16 µg/mL
[10]
  fold change (FC): 0
[11]
  MIC: 128 µg/mL
[12]
  fold change (FC): 0
[13]
  MIC: 512 µg/mL

## Brc1ccc2[nH]cc(-c3ccnc(NCc4ccccc4)n3)c2c1
[1]
  EC50: 28.3 µM
[3]
  MIC: 64 µg/mL
[4]
  MIC: ≥ 200 µM
[2]
  IC50: 6.9 µM
[5]
  MIC: 256 µg/mL
[6]
  fold change (FC): 0
[7]
  fold change (FC): 2
[8]
  fold change (FC): 2
[9]
  MIC: 16 µg/mL
[10]
  fold change (FC): 0
[11]
  MIC: 64 µg/mL
[12]
  fold change (FC): 2
[13]
  MIC: 512 µg/mL
[14]
  hemolysis at 1 h, 200 µM: 9%
[15]
  hemolysis at 1 h, 500 µM: 32%

## CCCCn1cc(-c2ccnc(N)n2)c2ccc(Br)cc21
[1]
  EC50: > 50 µM
[2]
  IC50: > 50 µM
[14]
  hemolysis at 1 h, 200 µM: 56%
[15]
  hemolysis at 1 h, 500 µM: 73%

## CCCCCn1cc(-c2ccnc(N)n2)c2cc(Br)ccc21
[1]
  EC50: > 50 µM
[2]
  IC50: > 50 µM

## Nc1nccc(-c2cn(Cc3ccccc3)c3cc(Br)ccc23)n1
[1]
  EC50: > 50 µM
[2]
  IC50: 27.3 µM

## Nc1ncc(-c2c[nH]c3ccc(Cl)cc23)[nH]1
[1]
  EC50: > 50 µM
[2]
  IC50: 16 µM

## Nc1ncc(-c2c[nH]c3cc(Cl)ccc23)[nH]1
[1]
  EC50: 33.7 µM
[2]
  IC50: 10.3 µM

## Nc1ncc(-c2c[nH]c3ccc(F)cc23)[nH]1
[1]
  EC50: > 50 µM
[2]
  IC50: 40.2 µM

## Nc1nccc(-c2c[nH]c3ccccc23)n1
[1]
  EC50: > 50 µM
[2]
  IC50: 29.5 µM

## Nc1nccc(-c2c[nH]c3ccc(Br)cc23)n1 [MERIDIANIN C]
[1]
  EC50: > 50 µM
[2]
  IC50: 22.7 µM

## Nc1nccc(-c2c[nH]c3cc(Br)ccc23)n1 [MERIDIANIN D]
[1]
  EC50: 51 µM
[4]
  MIC: 200 µM (≈ 57.8 µg/mL)
[2]
  IC50: 21.5 µM
[6]
  fold change (FC): 0
[7]
  fold change (FC): 0
[8]
  fold change (FC): 0
[10]
  fold change (FC): 0
[12]
  fold change (FC): 0
[14]
  hemolysis at 1 h, 200 µM: 8%
[15]
  hemolysis at 1 h, 500 µM: 13%
